pEC50: −log10 of the molar value. The source made the active and inactive calls. No cut-off for these calls is given here.
Key:
Human orthopneumovirus = test: Antiviral activity against Human respiratory syncytial virus A2 ATCC VR 1540 infected in African green monkey Vero 76 cells assessed as protection against virus-induced cytopathic effect after 5 days by crystal violet staining-based plaque reduction assay; type: functional, organism-based; conditions: ATCC VR 1540, Vero 76, 120 h
Yellow fever virus [1] = test: Antiviral activity against Yellow fever virus 17D vaccine (Stamaril Pasteur J07B01) infected in golden hamster BHK21 cells assessed as protection against virus-induced cytopathic effect at 20 uM pretreated for 2 hrs followed by viral infection and measured after 24 to 36 hrs post infection by MTT assay; type: functional, organism-based
Method in brief: (§1)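 Confluent BHK-21 monolayers inoculated at room temperature with YFV 17-D at 1 PFU/cell, adsorbed 60 min and washed. Compound at 20 µM (test) or 90 µM (6-azauridine reference) added 2 h before infection, during the 2 h infection, or in 2-h windows from 0 to 10 h p.i. Wells washed, refed until 10 h, CPE scored at 24–36 h p.i. Cells frozen and titred by plaque assay.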

[2] = Cytotoxicity against golden hamster BHK21 cells assessed as decrease in cell viability after 72 hrs by MTT assay; type: cell-based, Mesocricetus auratus, BHK-21
Method in brief: (§2)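 Uninfected MDBK (6×10^5 cells/mL, 10% horse serum) or BHK (1×10^6 cells/mL, 10% FBS) cells in MEM-Earle with serial compound dilutions at 37 °C, 5% CO2, run in parallel with the antiviral assays. Viability read by MTT after 72 h. CC50 by linear regression; mean of three determinations.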

Yellow fever virus [3] = conditions: Yellow fever virus 17D; vaccine (Stamaril Pasteur J07B01); at 20 µM
Enterovirus C = test: Antiviral activity against Enterovirus C Sabin […] infected in African green monkey Vero 76 cells assessed as protection against virus-induced cytopathic effect after 2 days by crystal violet staining-based plaque reduction assay; type: functional, organism-based; conditions: Vero 76, 48 h
dengue virus type 2 = test: Antiviral activity against Dengue virus type 2 clinical isolate infected in golden hamster BHK21 cells assessed as protection against virus-induced cytopathic effect after 3 to 4 days by MTT assay; type: functional, organism-based; conditions: BHK-21
Method in brief: (§3)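 BHK-21 cells (MDBK for BVDV) seeded at 5×10^4 (BHK) or 3×10^4 (MDBK) cells/well and grown overnight to confluence. Infected at m.o.i. 0.01 in maintenance MEM-Earle with 0.5% inactivated FBS. Serial compound dilutions added 2 h later (final 100, 20, 4, 0.8 µM; DMSO ≤0.1%). Viability read by MTT after 3–4 days at 37 °C. EC50 obtained by linear regression against untreated controls; mean of three determinations.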

[4] = system: Mammalian orthoreovirus 1; test: Antiviral activity against Reovirus 1 infected in golden hamster BHK21 cells assessed as protection against virus-induced cytopathic effect after 3 to 4 days by MTT assay; type: functional, organism-based; conditions: Mammalian orthoreovirus 1, BHK-21; method in brief: as §3
Human alphaherpesvirus 1 = test: Antiviral activity against Human herpesvirus 1 KOS ATCC VR 1493 infected in African green monkey Vero 76 cells assessed as protection against virus-induced cytopathic effect after 3 days by crystal violet staining-based plaque reduction assay; type: functional, organism-based; conditions: Human alphaherpesvirus 1, KOS, Vero 76, 72 h
[5] = Antiviral activity against Human enterovirus B Faulkner ATCC VR 185 infected in African green monkey Vero 76 cells assessed as protection against virus-induced cytopathic effect after 3 days by crystal violet staining-based plaque reduction assay; type: functional, cell-based; conditions: Faulkner ATCC VR 185, Vero 76, 72 h
Yellow fever virus [6] = test: Antiviral activity against Yellow fever virus 17D vaccine (Stamaril Pasteur J07B01) infected in golden hamster BHK21 cells assessed as protection against virus-induced cytopathic effect after 3 to 4 days by MTT assay; type: functional, organism-based; conditions: BHK-21; method in brief: as §3
[7] = system: Bovine viral diarrhea virus 1; test: Antiviral activity against Bovine viral diarrhea virus NADL ATCC VR 534 infected in bovine MDBK cells assessed as protection against virus-induced cytopathic effect after 3 to 4 days by MTT assay; type: functional, organism-based, Bovine viral diarrhea virus 1-NADL; conditions: Bovine viral diarrhea virus isolates and strains, ATCC VR 534, MDBK; method in brief: as §3
[8] = Selectivity index, ratio of CC50 for golden hamster BHK21 cells to EC50 for Yellow fever virus 17D; type: toxicity; conditions: read-out: Ratio CC50/EC50
Method in brief: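 Selectivity index calculated as BHK-21 CC50 divided by YFV EC50, both from MTT assays.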

[9] = Cytotoxicity against bovine MDBK cells assessed as decrease in cell viability after 72 hrs by MTT assay; type: cell-based, Bos taurus; conditions: cattle; method in brief: as §2
Yellow fever virus [10] = test: Potency index, ratio of azauridine EC50 to compound EC50 for Yellow fever virus 17D vaccine (Stamaril Pasteur J07B01); type: functional
[11] = system: Human immunodeficiency virus 1; test: Antiviral activity against HIV1 3B infected in human MT4 cells assessed as protection against virus-induced cytopathic effect after 4 days by MTT assay; type: functional, organism-based; conditions: Human immunodeficiency virus 1, 3B, MT4, 96 h
Method in brief: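 MT-4 cells (1×10^4/well) in RPMI with serial compound dilutions, infected with 100 CCID50 HIV-1 (m.o.i. 0.01). Viability read by MTT after 4 days at 37 °C. EC50 for 50% protection from cytopathicity obtained by linear regression versus untreated controls; mean of three determinations.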

[12] = Cytotoxicity against African green monkey Vero 76 cells assessed as decrease in cell viability after 48 to 96 hrs by MTT assay; type: cell-based; conditions: chlorocebus sabaeus
Method in brief: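 Vero 76 cells seeded at 5×10^5 cells/mL in D-MEM with 10% FBS and incubated with serial compound dilutions at 37 °C, 5% CO2. Viability read by MTT after 48–96 h. CC50 by linear regression versus untreated controls.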

[13] = Cytotoxicity against human MT4 cells assessed as decrease in cell viability after 96 hrs by MTT assay; type: cell-based
Method in brief: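 Exponentially growing MT-4 cells seeded at 1×10^5 cells/mL in RPMI-1640 with 10% FBS and incubated with serial compound dilutions at 37 °C, 5% CO2. Viability read by MTT after 96 h. CC50 by linear regression versus untreated controls.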

West Nile virus = test: Antiviral activity against West Nile virus clinical isolate infected in golden hamster BHK21 cells assessed as protection against virus-induced cytopathic effect after 3 to 4 days by MTT assay; type: functional, organism-based; conditions: BHK-21; method in brief: as §3
Vaccinia virus = test: Antiviral activity against Vaccinia virus Lister ATCC VR 1549 infected in African green monkey Vero 76 cells assessed as protection against virus-induced cytopathic effect after 3 days by crystal violet staining-based plaque reduction assay; type: functional, organism-based; conditions: Orthopoxvirus vaccinia, ATCC VR 1549, Vero 76, 72 h
[14] = system: Vesicular stomatitis Indiana virus; test: Antiviral activity against Vesicular stomatitis virus Indiana ATCC VR 158 infected in African green monkey Vero 76 cells assessed as protection against virus-induced cytopathic effect after 2 days by crystal violet staining-based plaque reduction assay; type: functional, organism-based; conditions: ATCC VR 158, Vero 76, 48 h
[15] = Selectivity index, ratio of CC50 for bovine MDBK cells to EC50 for Bovine viral diarrhea virus NADL ATCC VR 534; type: toxicity; conditions: cattle, read-out: Ratio CC50/EC50
Method in brief: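 Selectivity index calculated as MDBK CC50 divided by BVDV EC50, both by MTT.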

[16] = Selectivity index, ratio of CC50 for African green monkey Vero 76 cells to EC50 for Human coxsackievirus B5 Faulkner; type: toxicity; conditions: read-out: Ratio CC50/EC50
Method in brief: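 Selectivity index calculated as Vero 76 CC50 (MTT) divided by CVB-5 plaque-reduction EC50.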

[17] = Cytotoxicity against African green monkey Vero 76 cells assessed as decrease in cell viability after 5 days by MTT assay; type: cell-based; conditions: chlorocebus sabaeus
Yellow fever virus [18] = test: Antiviral activity against Yellow fever virus 17D vaccine (Stamaril Pasteur J07B01) infected in golden hamster BHK21 cells assessed as protection against virus-induced cytopathic effect at 90 uM pretreated for 2 hrs followed by viral infection and measured after 24 to 36 hrs post infection by MTT assay; type: functional, organism-based; method in brief: as §1

SMILES | pEC50 (Human orthopneumovirus) | CC50 at 72 h [2] | pEC50 (Enterovirus C) | pEC50 (dengue virus type 2) | pEC50 [4] | pEC50 (Human alphaherpesvirus 1) | pEC50 [5] | pEC50 (Yellow fever virus [6]) | pEC50 [7] | selectivity ratio [8] | CC50 at 72 h [9] | Ratio EC50 (Yellow fever virus [10]) | pEC50 [11] | CC50 [12] | CC50 at 96 h [13] | pEC50 (West Nile virus) | pEC50 (Vaccinia virus) | pEC50 [14] | CC50 at 120 h [17] | further results
NS(=O)(=O)c1ccc(N2N=C(c3ccc(OCc4ccccc4)cc3)CC2c2ccccc2)cc1 (configuration not stated) | < 4.00 | 80 to 84 µM | < 4.00 | < 4.10 | < 4.08 | < 4.00 | < 4.00 | 5.66 | < 4.14 | 36.4 | 72 µM | 10 | < 4.00 | > 100 µM | > 100 µM | < 4.10 | < 4.00 | < 4.00 | – | inhibition (Yellow fever virus [1]): Active; inhibition (Yellow fever virus [3]): Active
NS(=O)(=O)c1ccc(N2N=C(c3ccc(OCc4ccccc4)cc3)CC2c2cccc(F)c2)cc1 (configuration not stated) | < 4.60 | 9 to 11 µM | < 4.05 | < 4.96 | < 5.05 | < 4.05 | 5.07 | 5.70 | 5.00 | 5.5 | 15 µM | 10 | < 4.19 | 90 µM | 65 µM | < 4.96 | < 4.05 | < 4.05 | 25 µM | selectivity ratio [15]: 1.5; selectivity ratio [16]: 10.6
O=c1cnn([C@@H]2O[C@H](CO)[C@@H](O)[C@H]2O)c(=O)[nH]1 [6-AZAURIDINE] | 4.40 | > 100 µM | – | – | 4.74 | – | – | 4.70 | – | > 5 | – | – | – | 16 µM | – | – | – | – | – | Activity (Yellow fever virus [18]): Active
Cc1ccccc1C1CC(c2ccc(Oc3ccccc3)cc2)=NN1c1ccc(S(N)(=O)=O)cc1 (configuration not stated) | < 4.85 | 7 to 8 µM | < 4.05 | < 5.10 | < 5.15 | < 4.05 | < 4.05 | 5.66 | < 4.80 | 3.6 | 16 µM | 10 | 4.89 | 90 µM | 36 µM | < 5.10 | < 4.05 | < 4.05 | 14 µM | –
NS(=O)(=O)c1ccc(N2N=C(c3ccc(OCc4ccccc4)cc3)CC2c2ccccc2F)cc1 (configuration not stated) | < 4.00 | 90 to 92 µM | < 4.00 | < 4.05 | < 4.04 | < 4.00 | < 4.00 | 5.74 | 4.28 | 50 | > 100 µM | 10 | < 4.41 | > 100 µM | 39 µM | < 4.05 | < 4.00 | < 4.00 | – | inhibition (Yellow fever virus [1]): Active; inhibition (Yellow fever virus [3]): Active; selectivity ratio [15]: > 1.9
NS(=O)(=O)c1ccc(N2N=C(c3ccc(Oc4ccccc4)cc3)CC2c2ccccc2)cc1 (configuration not stated) | < 4.46 | 11 to 13 µM | < 4.07 | < 4.89 | < 4.96 | < 4.07 | 5.46 | 5.68 | < 5.30 | 6.2 | 5 µM | 10 | 4.89 | 85 µM | 42 µM | < 4.89 | < 4.07 | < 4.07 | 35 µM | selectivity ratio [16]: 24.3
Cc1cccc(C2CC(c3ccc(Oc4ccccc4)cc3)=NN2c2ccc(S(N)(=O)=O)cc2)c1 (configuration not stated) | < 4.85 | 8 to 9 µM | < 4.09 | < 5.05 | < 5.10 | < 4.09 | < 4.09 | 5.74 | < 5.22 | 5 | 6 µM | 10 | < 4.46 | 81 µM | 35 µM | < 5.05 | < 4.09 | < 4.09 | 14 µM | –

Source: ChEMBL document CHEMBL4130485, “Inhibitors of Yellow Fever Virus replication based on 1,3,5-triphenyl-4,5-dihydropyrazole scaffold: Design, synthesis and antiviral evaluation” (Eur J Med Chem, 2017)
